Data set [1] deals with Histoplasma capsulatum. Nature of the data set: Antifungal activity against Histoplasma capsulatum 26 by agar dilution assay. It counts as functional. In short, it runs like this: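 In vitro MIC against H. capsulatum strain 26 by standard agar dilution. Amphotericin B was run as the standard in each test.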
(In general: In agar dilution the substance is mixed into plates at graded concentrations.)

The subject of data set [2] is Histoplasma capsulatum. The data set is described as follows: Antifungal activity against Histoplasma capsulatum infected in x-irradiated mouse assessed as prolongation of lifetime at 25 mg/kg, sc bid administered on day 0, 1 and 2 post infection. It counts as functional. The following applies: route subcutaneous. In short, it runs like this: (§1)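 Mice infected with H. capsulatum were dosed sc at 0 and 4 h postinfection on days 0, 1 and 2, six doses in total. Read-out was % extension of lifetime beyond untreated controls. Amphotericin B, dosed the same way, served as positive control.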

In data set [3] the test system is Histoplasma capsulatum. Nature of the data set: Antifungal activity against Histoplasma capsulatum infected in x-irradiated mouse assessed as prolongation of lifetime at 13 mg/kg, sc bid administered on day 0, 1 and 2 post infection. Type of data set: functional. The following applies: route subcutaneous. Summed up:
as §1

The test system of data set [4] is Histoplasma capsulatum. Nature of the data set: Antifungal activity against Histoplasma capsulatum infected in x-irradiated mouse assessed as prolongation of lifetime at 6 mg/kg, sc bid administered on day 0, 1 and 2 post infection. Type of data set: functional. The following applies: route subcutaneous. Summed up:
as §1

The subject of data set [5] is Mus musculus. The data set is described as follows: Toxicity in mouse at 50 mg/kg, sc bid. Type of data set: organism-based. The arrangement: dose 50 mg/kg, route subcutaneous. The following applies: in vivo.
Data set [6] concerns Histoplasma capsulatum. Nature of the data set: Antifungal activity against Histoplasma capsulatum infected in x-irradiated mouse assessed as prolongation of lifetime at 40 mg/kg, sc bid administered on day 0, 1 and 2 post infection. It counts as functional. The settings on record: route subcutaneous. In short, it runs like this: as §1
For data set [7], the system named is Histoplasma capsulatum. The data set is described as follows: Antifungal activity against Histoplasma capsulatum infected in x-irradiated mouse assessed as prolongation of lifetime at 20 mg/kg, sc bid administered on day 0, 1 and 2 post infection. It counts as functional. The following applies: route subcutaneous. In short, it runs like this: as §1
Data set [8] deals with Histoplasma capsulatum. The data set is described as follows: Antifungal activity against Histoplasma capsulatum infected in x-irradiated mouse assessed as prolongation of lifetime at 10 mg/kg, sc bid administered on day 0, 1 and 2 post infection. The settings on record: route subcutaneous. It counts as functional. Summed up:
as §1

For data set [9], the system named is Mus musculus. The data set is described as follows: Toxicity in ip dosed mouse. Type of data set: organism-based. The following applies: in vivo.
The test system of data set [10] is Histoplasma capsulatum. Nature of the data set: Antifungal activity against Histoplasma capsulatum infected in x-irradiated mouse assessed as prolongation of lifetime at 50 mg/kg, sc bid administered on day 0, 1 and 2 post infection. It counts as functional. The following applies: route subcutaneous. Summed up: as §1
The subject of data set [11] is Candida albicans. Nature of the data set: Antifungal activity against Candida albicans by disk-plate assay. Type of data set: functional, organism-based.
Data set [12] deals with Candida albicans. Nature of the data set: Antifungal activity against Candida albicans infected in mouse. Type of data set: functional, organism-based.

≈ marks a conversion by molar mass, not a printed value. Calls of active or inactive are those of the source. Some results are limits rather than exact numbers.

In data set [1], `S=C(SSC(=S)N1CCOCC1)N1CCOCC1` had an MIC of 40 mg/L (≈ 123 µM). Also, the Activity is 5% in [2], 5% in data set [3], 5% in data set [4] and “Toxic” in data set [5].

For the compound `CC(C)(C)SSC(=S)N1CCOCC1`, the minimal inhibitory concentration (MIC) in data set [1] was above 40 mg/L. The Activity in [6] is 11%; in data set [7], 5%; in [8], -4%.

Compound `CCCCCCCCCCN1CCSSC1=S` came in with a minimal inhibitory concentration (MIC) in data set [1] above 10 mg/L. In addition, the Activity in data set [9] is 0.1 g/kg.

Take `C[C@@H]1[C@H](O)[C@@H](C)/C=C/C=C/C=C/C=C/C=C/C=C/C=C/[C@H](O[C@@H]2O[C@H](C)[C@@H](O)[C@H](N)[C@@H]2O)C[C@@H]2O[C@](O)(C[C@@H](O)C[C@@H](O)[C@H](O)CC[C@@H](O)C[C@@H](O)CC(=O)O[C@H]1C)C[C@H](O)[C@H]2C(=O)O` [AMPHOTERICIN B]: the MIC in [1] was 0.0625 mg/L (≈ 0.0676 µM). Further, the Activity came out at 70% in data set [10] and 58% in [2].

Compound `Cc1ccc(SSC(=S)N2CCOCC2)cc1` registered an MIC in data set [1] of 40 mg/L (≈ 140 µM). Besides, the Activity is 9% in data set [10], 0% in [2] and 5% in data set [3].

For `COc1ccc(C(=S)SSc2ccc(C)cc2)cc1`, in data set [1], the lowest concentration to inhibit growth (MIC) was 20 mg/L (≈ 65.3 µM). The Activity is listed as -2% in [10], 7% in [2] and 2% in data set [3].

As for `Cc1ccc(SSCC(=O)O)cc1`, the MIC in data set [1] is 20 mg/L (≈ 93.3 µM). The results for the Activity in data set [10], in [2] and in data set [3] were 0%, -6% and 17%, respectively.

`O=C(O)c1ccccc1SSC(=S)N1CCOCC1` had an MIC in data set [1] above 10 mg/L. Moreover, the Activity was -7% in data set [10], -5% in [2], -2% in data set [3] and 0.1 g/kg in [9].

The compound `Cc1ccc(SSCCCCS(=O)[O-])cc1.[Na+]` displayed a minimum inhibitory concentration (MIC) in data set [1] of 20 mg/L. The Activity was -21% in [10], -6% in data set [2] and 15% in data set [3].

With `S=C(SSc1ccccc1)N1CCOCC1`, the MIC in [1] was 40 mg/L (≈ 147 µM). Also, the Activity in data set [2] was 9%; in data set [3], 11%; in data set [4], 5%; in data set [5], “Toxic”.

In data set [1], `CN(C)C(=S)SSc1ccccc1C(=O)O` showed a minimal inhibitory concentration (MIC) below 1 mg/L. Further, the Activity in [9] was 0.1 g/kg.

`CN(C)C(=S)SSc1ccc(Cl)cc1` returned an MIC in data set [1] of 5 mg/L (≈ 19 µM). The Activity in [10] was 11%; in [2], 13%; in data set [3], -14%; in data set [9], 1 g/kg. Besides, in data set [11], the result was Active. For the same compound, the outcome in [12] was inactive.

In data set [1], `CCSSC(=S)N1CCOCC1` yielded an MIC of 10 mg/L (≈ 44.8 µM). Moreover, the Activity is 5% in data set [2], 5% in data set [3], 5% in data set [4] and “Toxic” in [5].

`COc1ccc(CSSCCCCS(=O)[O-])cc1.[Na+]` registered an MIC in [1] of 20 mg/L. The Activity in [10] is reported as 9%; in data set [2], -19%; in data set [3], -2%.

As to `Cc1ccc(SSCCN)cc1.Cl`, the minimum inhibitory concentration (MIC) in data set [1] is above 20 mg/L. The Activity stood at 9% in data set [10], 0% in data set [2] and 4% in data set [3].

For the compound `S=C1SSCCN1CCCCC1CCCCC1`, in [1], it took 10 mg/L (≈ 34.5 µM) to inhibit growth (MIC). Also, the Activity in data set [9] was found to be 0.1 g/kg.

Broadly, the MIC is the smallest concentration in the dilution series that meets the test's criterion for growth inhibition.

These data come from ChEMBL document CHEMBL3244357, “Biologically oriented organic sulfur chemistry. 15. Organic disulfides and related substances. 41. Inhibition of the fungal pathogen Histoplasma capsulatum by some organic disulfides” (J Med Chem, 1977).
